A selection: hits, their analogues and other compounds. The true share with any hit is near 1.3%.
G6PDH CS: inhibits Leuconostoc G6PDH, flagging false hits in G6PDH-based assays | inhibition, % at 5 µM | 200,000 compounds, 0.12% hits | Purified L. mesenteroides G6PDH, diaphorase/resazurin coupled fluorescence, 45 min | AID 1020; in the data active means inhibition above about 50%
Diaphorase inh: inhibits diaphorase or chemically oxidizes, flagging diaphorase assay artifacts. 190,000 compounds, 0.69% hits. inhibition, % at 20 µM. AID 1217. diaphorase resazurin-to-resorufin fluorescence, NADH, 16 min; bacterial (C. kluyveri) enzyme, not human;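 active means primary screen inhibition at 20 µM above a set limit, cut at about 50% in these data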;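 further: plate controls were DMSO with full reaction for no effect and wells lacking NADH for full effect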
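material = Clostridium kluyveri diaphorase enzyme | amount = 0.14 U/mL diaphorase, enzyme working solution | schedule = incubation 16 min, room temperature | detection = fluorescence of resorufin formed from resazurin, Ex 544/Em 590 nm | benchmarks = positive control minus NADH, DMSO neutral control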
PfG6PD inh: PfG6PD (Plasmodium falciparum) enzyme inhibition; PfGluPho enzyme, NADPH resazurin-diaphorase fluorescence; inhibition, % at 20 µM; 350,000 compounds, 0.78% hits;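 active means inhibition reaching at least a set limit at 20 µM in the primary screen, cut at about 59% in these data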;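 further: 0% = DMSO wells with substrate and 100% = DMSO wells lacking glucose-6-phosphate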
HKDC1 inhibitor: HKDC1 (human) hexokinase inhibition. Q2TB90. recombinant HKDC1, G6PDH/diaphorase resazurin coupled fluorescence. inhibition, % at 20 µM. 340,000 compounds, 0.16% hits;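 active means inhibition above about 35% when tested at 20 µM, limit read from the data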;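 further: plate controls were DMSO wells with enzyme for no effect and DMSO wells lacking enzyme for full effect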
Target sequence (Q2TB90 whole entry, looked up): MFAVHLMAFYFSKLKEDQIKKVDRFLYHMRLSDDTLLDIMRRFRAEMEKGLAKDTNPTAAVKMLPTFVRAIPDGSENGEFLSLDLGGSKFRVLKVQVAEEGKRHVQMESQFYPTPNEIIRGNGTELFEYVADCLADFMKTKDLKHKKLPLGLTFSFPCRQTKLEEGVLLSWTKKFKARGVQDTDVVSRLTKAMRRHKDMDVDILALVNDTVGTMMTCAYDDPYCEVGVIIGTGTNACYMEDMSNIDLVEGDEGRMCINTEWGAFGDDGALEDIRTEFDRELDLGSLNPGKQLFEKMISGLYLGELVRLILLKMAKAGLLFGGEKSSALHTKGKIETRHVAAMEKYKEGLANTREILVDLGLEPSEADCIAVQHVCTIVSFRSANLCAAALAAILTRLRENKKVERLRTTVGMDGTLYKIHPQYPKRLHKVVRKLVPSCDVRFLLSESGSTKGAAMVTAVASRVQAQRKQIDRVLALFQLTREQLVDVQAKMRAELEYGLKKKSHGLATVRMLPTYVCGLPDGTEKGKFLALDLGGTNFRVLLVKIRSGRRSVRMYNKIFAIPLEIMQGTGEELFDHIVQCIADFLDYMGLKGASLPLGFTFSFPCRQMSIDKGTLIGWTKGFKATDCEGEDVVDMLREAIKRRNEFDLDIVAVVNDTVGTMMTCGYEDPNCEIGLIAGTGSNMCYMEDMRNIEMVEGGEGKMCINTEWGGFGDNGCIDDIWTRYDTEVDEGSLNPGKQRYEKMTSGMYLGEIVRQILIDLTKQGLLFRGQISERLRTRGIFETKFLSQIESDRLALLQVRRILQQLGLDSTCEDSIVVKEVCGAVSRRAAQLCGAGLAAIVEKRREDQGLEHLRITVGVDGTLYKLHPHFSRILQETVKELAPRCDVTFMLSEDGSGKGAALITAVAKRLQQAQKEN
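Assay system – recombinant HKDC1 (HK5) hexokinase enzyme, produced in-house · Input – HKDC1 at 5 µg/mL · Reagent – glucose plus 1 mM ATP as hexokinase substrates · Timing – 90 min reaction incubation at room temperature, dark · Measured by – G6PDH/diaphorase-coupled fluorescence, 1 mM NADP, 100 µM resazurin, 525/613 nm · Benchmarks – DMSO-enzyme wells negative, buffer-substituted wells positive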
An asterisk follows results filed as active.

Screening Fc1ccc(N=c2ssnc2Cl)c(F)c1 returned G6PDH CS 1.4, Diaphorase inh 17.8, PfG6PD inh 87.2* and HKDC1 inhibitor -23.5.
`Oc1ccc(F)c2cccnc12` gave G6PDH CS 65.0*, Diaphorase inh 50.5*, PfG6PD inh 12.6 and HKDC1 inhibitor 9.6.
Screening Oc1ccccc1CNc1cccc2cccnc12 returned G6PDH CS 52.4*, Diaphorase inh 65.6*, PfG6PD inh 19.7 and HKDC1 inhibitor 18.4.
`COc1cc(C(=O)NCC2(N(C)C)CCCCC2)ccc1OCc1ccccc1` gave PfG6PD inh 2.6 and HKDC1 inhibitor 2.4.
`COc1ccccc1NC(=O)CSc1nnnn1C1CCCCC1` gave PfG6PD inh -24.3 and HKDC1 inhibitor 9.8.
For O=[N+]([O-])C1=CC=C2C(=NC3(CCCCC3)N2O)C1=NCCO the results were G6PDH CS 23.8, Diaphorase inh 76.1*, PfG6PD inh 18.8 and HKDC1 inhibitor 9.3.
`O=C(N/N=C/c1cc([N+](=O)[O-])ccc1O)C1CCCCC1` gave G6PDH CS 15.6, Diaphorase inh 56.4*, PfG6PD inh -15.2 and HKDC1 inhibitor -18.9.
For CC(=O)c1c(N2CCN(c3cccc(Cl)c3)CC2)nc(=S)n(-c2ccccc2)c1C the results were G6PDH CS -3.7, Diaphorase inh 61.4*, PfG6PD inh 22.1 and HKDC1 inhibitor 1.0.
COc1ccc(CNC(=O)CC2C[C@H](C(=O)N3CCOCC3)[C@@]3(CCC4CCCC4)c4[nH]c5ccccc5c4CCN3C2=O)cc1OC (some centres not stated) was read as PfG6PD inh 14.9 and HKDC1 inhibitor -1.2.
For O=C(NC1CCCC1)c1cccc(S(=O)(=O)N2CCCC2)c1 the results were PfG6PD inh -1.8 and HKDC1 inhibitor -5.0.
`COc1cccc(CNC(=O)COC(=O)c2nc(Cl)c(Cl)c(Cl)c2Cl)c1` gave PfG6PD inh -0.4 and HKDC1 inhibitor 11.8.
For Cc1cccc(N=Cc2cc3c(cc2[N+](=O)[O-])OCO3)c1 the results were G6PDH CS 6.6, Diaphorase inh 60.8*, PfG6PD inh 45.3 and HKDC1 inhibitor 19.7.
`Cc1cc2c(c(C)c1Br)C(c1ccc3c(c1)OCO3)CC(=O)O2` (configuration not stated) gave PfG6PD inh 24.9 and HKDC1 inhibitor 8.1.
Screening c1ccc(C[n+]2csc3ccccc32)cc1 returned G6PDH CS 1.8, Diaphorase inh 19.8, PfG6PD inh 61.6* and HKDC1 inhibitor -4.7.
`O=C(C1CCCO1)N1CCN(Cc2c(O)ccc3ccccc23)CC1` (configuration not stated) gave G6PDH CS 22.4, Diaphorase inh 56.3*, PfG6PD inh 14.8 and HKDC1 inhibitor 15.0.
COc1cc(NC(=O)c2cc3ccccc3cc2O)c(OC)cc1Cl was read as PfG6PD inh 47.6 and HKDC1 inhibitor 0.3.
COc1ccc(N(CCCN2C(=O)c3cccc4cccc(c34)C2=O)C(=O)c2cccs2)cc1 was read as G6PDH CS 5.5, Diaphorase inh 66.6*, PfG6PD inh 14.5 and HKDC1 inhibitor 13.7.
CNC(=O)CNC(=O)Nc1ccc(Cl)c(Cl)c1 was read as G6PDH CS 7.3, Diaphorase inh 67.3*, PfG6PD inh 6.4 and HKDC1 inhibitor -3.4.
For Cc1ccc(S(=O)(=O)N2CCN(Cc3cc(=O)n4ccccc4n3)CC2)c(C)c1 the results were PfG6PD inh -2.3 and HKDC1 inhibitor 0.5.
For Cc1cccc(C(=O)NC2C(=O)NNC2c2ccc(Cl)cc2)c1 (configuration not stated) the results were G6PDH CS 12.8, Diaphorase inh 51.6*, PfG6PD inh 10.3 and HKDC1 inhibitor -1.8.
For N#Cc1c2nc3ccccc3nc2n2cc(NC(=O)c3ccc(F)cc3)ccc12 the results were G6PDH CS 33.9, Diaphorase inh 89.9*, PfG6PD inh 9.2 and HKDC1 inhibitor 12.3.
`O=C(COC(=O)c1c[nH]c(=O)[nH]c1=O)Nc1cccc([N+](=O)[O-])c1` gave PfG6PD inh -9.9 and HKDC1 inhibitor 2.3.
N=C1C=CC=C2C1=NC1(CCCCC1)N2O was read as G6PDH CS -23.5, Diaphorase inh 64.1*, PfG6PD inh 23.2 and HKDC1 inhibitor 1.1.
Screening CCCCCc1ccc(C(=O)CCC(=O)OCC(=O)N(CC)c2c(N)n(Cc3ccccc3)c(=O)[nH]c2=O)cc1 returned PfG6PD inh -8.0 and HKDC1 inhibitor 1.9.
COc1ccc(CN2C(=O)c3cccnc3C2Nc2cc(Cl)ccc2OC)cc1 (configuration not stated) was read as G6PDH CS -18.8, Diaphorase inh 19.3, PfG6PD inh 7.2 and HKDC1 inhibitor 51.7*.
`CCOC(=O)C1=C(Nc2ccc(OC)cc2)C(N)=NC1=N` gave PfG6PD inh 7.6.
O=C(c1ccccc1)c1ccc2nc(-c3ccco3)c(-c3ccco3)nc2c1 was read as G6PDH CS 21.1, Diaphorase inh 74.2*, PfG6PD inh 35.2 and HKDC1 inhibitor 25.8.
`O=c1c2ccccc2oc2cc(C#CC3(O)CCCCC3)ccc12` gave PfG6PD inh 14.3 and HKDC1 inhibitor 4.6.
For CC1(C)Oc2ccc3ccc(=O)oc3c2/C(=C/NNC(N)=S)C1=O the results were PfG6PD inh -28.3 and HKDC1 inhibitor -36.1.
For O=C(/C=C/c1ccc(Cl)cc1)c1ccc([N+](=O)[O-])o1 the results were PfG6PD inh 53.1 and HKDC1 inhibitor 53.9*.
Screening COc1ccc(OC)c(Nc2nc(=O)c3cccnc3s2)c1 returned G6PDH CS 28.3, Diaphorase inh 65.3*, PfG6PD inh 56.8 and HKDC1 inhibitor 7.8.
O=C(NCC1CCCO1)c1cn(Cc2ccccc2)nc1-c1ccc(Cl)cc1 (configuration not stated) was read as PfG6PD inh -6.8 and HKDC1 inhibitor 0.7.
For Nc1ccc2oc3ccccc3c2c1 the results were G6PDH CS -6.6, Diaphorase inh 17.1, PfG6PD inh 0.6 and HKDC1 inhibitor 3.5.
Screening O=C(CSc1ccc(-c2ccco2)nn1)c1cccc([N+](=O)[O-])c1 returned G6PDH CS 5.0, Diaphorase inh 62.8*, PfG6PD inh 17.5 and HKDC1 inhibitor -11.8.
Screening CC(=O)Oc1c(C)cc(O)c2ccccc12 returned G6PDH CS 50.6* and Diaphorase inh 32.9.
COc1ccc(-c2noc(CN(C)C(=O)c3ccoc3C)n2)cc1 was read as PfG6PD inh -8.0 and HKDC1 inhibitor -5.9.
`CCN(CC)S(=O)(=O)c1ccc(C(=O)NC(=S)N2CCCCC2C)cc1` (configuration not stated) gave PfG6PD inh 13.5.
`COc1cc(NC(=O)CNC(c2ccccc2)c2ccccc2)cc(OC)c1OC` gave PfG6PD inh 4.3 and HKDC1 inhibitor -2.2.

High-throughput results: PubChem, Sanford-Burnham Center for Chemical Genomics
